Data reported in ChEMBL document CHEMBL4138113, “Novel propanamides as fatty acid amide hydrolase inhibitors” (Eur J Med Chem, 2017).
Active and inactive are the calls of the source.

Tests used:
[1] = target: T1, Prostaglandin G/H synthase 1 (Ovis aries) (UniProt P05979); assay: Inhibition of recombinant ovine COX1 at 100 uM using arachidonic acid as substrate after 5 mins
T1 sequence (whole entry): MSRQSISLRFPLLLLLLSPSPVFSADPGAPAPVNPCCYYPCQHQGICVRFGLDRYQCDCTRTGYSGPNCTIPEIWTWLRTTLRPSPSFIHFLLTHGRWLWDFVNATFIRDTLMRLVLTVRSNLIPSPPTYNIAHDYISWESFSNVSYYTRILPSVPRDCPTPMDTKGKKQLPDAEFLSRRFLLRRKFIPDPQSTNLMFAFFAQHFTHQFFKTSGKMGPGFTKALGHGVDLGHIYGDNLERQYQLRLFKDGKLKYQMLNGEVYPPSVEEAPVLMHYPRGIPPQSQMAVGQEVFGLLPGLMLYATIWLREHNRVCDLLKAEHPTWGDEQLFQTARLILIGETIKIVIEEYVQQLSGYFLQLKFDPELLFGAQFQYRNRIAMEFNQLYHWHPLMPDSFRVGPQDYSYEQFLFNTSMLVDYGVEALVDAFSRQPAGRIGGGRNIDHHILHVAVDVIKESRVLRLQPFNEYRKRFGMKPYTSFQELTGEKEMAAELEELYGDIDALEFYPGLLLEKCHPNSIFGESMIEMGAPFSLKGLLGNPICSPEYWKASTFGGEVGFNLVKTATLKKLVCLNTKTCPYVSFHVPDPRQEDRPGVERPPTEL
In short: (§1)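 Oxygen-electrode assay at room temperature in 0.1 M Tris-HCl, pH 7.4, with 1 µM haematin, 2 mM phenol, 5 mM EDTA and 10 µM (final) arachidonic acid or 2-AG. Compound in EtOH was added and a 5 min baseline recorded. The reaction was started with ovine COX-1 or human recombinant COX-2 (200 U), and oxygen consumption was read in 10 s blocks. Means ± SEM, n = 3-4.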

[2] = target: T2, Fatty-acid amide hydrolase 1 (Rattus norvegicus) (UniProt P97612); assay: Inhibition of rat brain FAAH using [3H]AEA as substrate after 10 mins in presence of N-(3-Methylpyridin-2-yl)-2-(4-((2-(trifluoromethyl)pyridin-4-yl)amino)phenyl)propanamide by liquid scintillation counting analysis
T2 sequence (whole entry): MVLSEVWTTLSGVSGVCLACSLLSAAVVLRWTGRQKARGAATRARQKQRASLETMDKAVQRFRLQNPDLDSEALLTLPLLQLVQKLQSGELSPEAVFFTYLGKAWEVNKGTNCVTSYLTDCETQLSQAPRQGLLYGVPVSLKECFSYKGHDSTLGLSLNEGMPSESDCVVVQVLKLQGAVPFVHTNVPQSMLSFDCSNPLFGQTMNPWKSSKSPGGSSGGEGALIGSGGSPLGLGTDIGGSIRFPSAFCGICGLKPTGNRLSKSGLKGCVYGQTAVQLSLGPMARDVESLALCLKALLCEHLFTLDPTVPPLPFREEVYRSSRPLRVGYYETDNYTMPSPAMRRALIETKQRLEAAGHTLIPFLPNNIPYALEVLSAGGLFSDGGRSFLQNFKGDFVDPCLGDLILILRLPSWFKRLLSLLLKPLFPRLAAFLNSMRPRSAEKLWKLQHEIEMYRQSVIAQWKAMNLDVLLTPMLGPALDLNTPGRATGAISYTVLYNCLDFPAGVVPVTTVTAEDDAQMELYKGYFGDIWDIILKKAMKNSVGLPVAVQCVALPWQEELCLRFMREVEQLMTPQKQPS
In short: (§2)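 Rat (Wistar or Sprague-Dawley) brain homogenate without cerebella, washed and pre-incubated 15 min at 37 °C to clear endogenous substrate. Compound (in ethanol or DMSO) was mixed with 1 µg protein on ice in 10 mM Tris-HCl, 1 mM EDTA, pH 7.4. Reaction used 0.5 µM [3H]AEA with fatty acid-free BSA for 10 min at 37 °C. It was stopped with charcoal/HCl, and supernatant tritium was counted. ≥5 half-log concentrations, ≥3 experiments; maximum inhibition = 100 − fitted bottom.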

[3] = target: T3, Fatty-acid amide hydrolase 1 (Rattus norvegicus, UniProt P97612); assay: Competitive inhibition of rat brain FAAH using [3H]AEA as substrate after 10 mins by Dixon plot analysis
T3 sequence (P97612 whole entry): T2 sequence (whole entry)
In short: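 Kinetic study in rat brain homogenate (1 µg protein per assay). [3H]AEA hydrolysis ran for 10 min at 37 °C in Tris-EDTA buffer, pH 7.4, with the AEA:fatty acid-free BSA ratio held at 1:~4.5 across substrate levels. Radioactivity was measured by charcoal separation and scintillation counting. Data were fitted to competitive, mixed-type and non-competitive models, and the best model was chosen by Akaike's criterion.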

[4] = target: T1, Prostaglandin G/H synthase 1 (Ovis aries); assay: Inhibition of ovine COX1 using arachidonic acid as substrate after 5 mins; in short: as §1
Homo sapiens = species: Homo sapiens; assay: Selectivity ratio of IC50 for FAAH T488A mutant (unknown origin) expressed in human HeLa cells after 2 hrs to IC50 for FAAH (unknown origin) expressed in human HeLa cells transfected with empty vector after 2 hrs; format: cell-based
[5] = target: T2, Fatty-acid amide hydrolase 1 (Rattus norvegicus); assay: Inhibition of rat brain FAAH using [3H]AEA as substrate after 10 mins in presence of N-(3-Chloropyridin-2-yl)-2-(4-((2-(trifluoromethyl)pyridin-4-yl)amino)phenyl)propanamide by liquid scintillation counting analysis; in short: as §2
[6] = target: T4, Fatty-acid amide hydrolase 1 (Mus musculus) (UniProt O08914); assay: Inhibition of B6CBAF1/J mouse brain FAAH using [3H]AEA as substrate after 10 mins in presence of N-(3-Chloropyridin-2-yl)-2-(4-((2-(trifluoromethyl)pyridin-4-yl)amino)phenyl)propanamide by Dixon plot analysis
T4 sequence (whole entry): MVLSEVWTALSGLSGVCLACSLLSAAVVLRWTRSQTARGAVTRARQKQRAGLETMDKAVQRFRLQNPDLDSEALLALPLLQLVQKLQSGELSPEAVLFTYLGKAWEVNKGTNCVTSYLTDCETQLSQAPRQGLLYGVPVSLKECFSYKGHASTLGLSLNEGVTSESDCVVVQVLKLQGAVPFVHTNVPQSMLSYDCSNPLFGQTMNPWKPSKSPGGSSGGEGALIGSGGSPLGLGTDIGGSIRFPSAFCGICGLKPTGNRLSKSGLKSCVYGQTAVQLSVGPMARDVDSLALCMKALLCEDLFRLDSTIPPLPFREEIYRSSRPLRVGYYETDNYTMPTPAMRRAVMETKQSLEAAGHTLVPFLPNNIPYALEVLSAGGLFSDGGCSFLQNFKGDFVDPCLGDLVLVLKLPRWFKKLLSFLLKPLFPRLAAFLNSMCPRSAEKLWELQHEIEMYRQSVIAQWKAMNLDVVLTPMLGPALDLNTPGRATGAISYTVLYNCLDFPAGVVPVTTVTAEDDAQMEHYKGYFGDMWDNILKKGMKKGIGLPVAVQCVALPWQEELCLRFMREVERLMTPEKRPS
In short: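 Kinetic study in brain homogenate from male B6CBAF1/J mice (0.3 µg protein per assay). [3H]AEA hydrolysis ran for 10 min at 37 °C in Tris-EDTA buffer, pH 7.4, with the AEA:fatty acid-free BSA ratio held at 1:~4.5. Products were separated on charcoal and counted by scintillation. Competitive, mixed-type and non-competitive fits were compared by Akaike's criterion.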

Row | inhibition [1] | inhibition [2] | Ki [3] [nM] | inhibition [4] | inhibition [5] | inhibition [6] | Compound | Ratio IC50 (Homo sapiens)
1 | Active | Active | – | – | – | – | CC(C(=O)Nc1ncccc1Cl)c1ccc(Nc2ccnc(C(F)(F)F)c2)cc1 (configuration not stated) | –
2 | – | – | 390 | inactive | Active | Active | Cc1cccnc1NC(=O)C(C)c1ccc(Nc2ccnc(C(F)(F)F)c2)cc1 (configuration not stated) | 3.8
